Experiments:
[1] = Drug uptake in skin of SCID mouse xenografted with human UMUC3 cells at 0.47 micromol/kg, iv pretreated with compound followed by light irradiation at a dose of 135 J/cm2 and 75 mW/cm2 measured at 24 hrs by IVIS analysis; type: ADME, organism-based, Skin of body; details: in vivo, dose 0.47 µmol/kg
Method in brief: (§1)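 Female SCID mice with UMUC3 flank/shoulder tumors, 3 per group. PS in 1% Tween80/5% dextrose given iv at 0.47, 0.25 or 0.125 μmol/kg. Whole-body fluorescence imaging by IVIS at several times after injection; average radiant efficiency measured in tumor, liver and skin.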

[2] = Drug uptake in tumor of SCID mouse xenografted with FaDu cells assessed as fold increase at 0.47 micromol/kg, iv pretreated with compound followed by light irradiation at a dose of 135 J/cm2 and 75 mW/cm2 and measured at 24 hrs by IVIS analysis; type: ADME, organism-based, Neoplasm; details: in vivo, dose 0.47 µmol/kg
Method in brief: (§2)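 Female SCID mice bearing FaDu tumors 4–5 mm in diameter, 3 per group. PS in 1% Tween80/5% dextrose given iv at 0.47, 0.25 or 0.125 μmol/kg. IVIS whole-body fluorescence imaged at several time points; average radiant efficiency measured in tumor, liver and skin.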

FaDu [3] = test: Photodynamic antitumor activity against human FaDu cels xenografted in SCID mouse assessed as cure rate at 0.47 micromol/kg, iv pretreated with compound followed by light irradiation at a dose of 135 J/cm2 and 75 mW/cm2 and measured at 24 hrs post dose relative to control; type: functional; details: dose 0.47 µmol/kg
Method in brief: (§3)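 FaDu-bearing female SCID mice (5 per group per experiment) given iv PS at 0.47, 0.25 or 0.125 μmol/kg in Tween80/dextrose. Tumors irradiated 24 h post-injection at 665 nm, 135 J/cm², 75 mW/cm². Tumor growth measured daily for 60 days, with euthanasia above 400 mm³. Cure taken as tumor-free at day 60; survival analysed by log-rank test.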

UMUC3 [4] = test: Photosensitizing activity in human UMUC3 cells assessed as reduction in cell viability pretreated with compound for 24 hrs followed by light irradiation at 1 J/cm2 and measured after 48 hrs by MTT assay; type: functional, cell-based; details: UMUC3, light or radiation study
Method in brief: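 Cells plated 0.01x10⁶ to 0.05x10⁶ cells/ml and allowed to adhere 24 h before photosensitizer was added, top dose 1600 nM with 2-fold serial dilutions. Plates received no light (0 J/cm²) or 1 J/cm² at 565 mW, 15 cm spot. After 48 h, MTT added for 3 h, formazan solubilized in DMSO and read at 570 nm; IC₅₀ fitted from dose-response.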

[5] = Drug uptake in tumor of SCID mouse xenografted with FaDu cells at 0.47 micromol/kg, iv pretreated with compound followed by light irradiation at a dose of 135 J/cm2 and 75 mW/cm2 and measured at 24 hrs by IVIS analysis; type: ADME, organism-based, Neoplasm; details: in vivo, dose 0.47 µmol/kg; method in brief: as §2
[6] = Drug uptake in liver of SCID mouse xenografted with human UMUC3 cells at 0.47 micromol/kg, iv pretreated with compound followed by light irradiation at a dose of 135 J/cm2 and 75 mW/cm2 measured at 24 hrs by IVIS analysis; type: ADME, organism-based; details: in vivo, dose 0.47 µmol/kg; method in brief: as §1
[7] = Drug uptake in human FaDu clone 49 cells assessed as increase in drug retention at 1.6 uM in RPMI medium with 10% FBS followed by 48 hrs chase period by inverted fluorescence microscopic analysis
FaDu [8] = test: Photodynamic antitumor activity against human FaDu cells xenografted in SCID mouse assessed as cure rate at 0.47 micromol/kg, iv pretreated with compound followed by light irradiation at a dose of 135 J/cm2 and 75 mW/cm2 measured at 24 hrs relative to control; type: functional; details: dose 0.47 µmol/kg; method in brief: as §3
[9] = Drug uptake in human CFSE-stained HN-121 cells assessed as increase in drug retention at 1.6 uM in medium with 10% FBS followed by 48 hrs chase period by inverted fluorescence microscopic analysis; type: ADME, cell-based; details: hn-121, 48 h
[10] = Drug uptake in skin of SCID mouse xenografted with FaDu cells at 0.47 micromol/kg, iv pretreated with compound followed by light irradiation at a dose of 135 J/cm2 and 75 mW/cm2 and measured at 24 hrs by IVIS analysis; type: ADME, organism-based, Skin of body; details: in vivo, dose 0.47 µmol/kg; method in brief: as §2
FaDu [11] = test: Photosensitizing activity in human FaDu cells assessed as reduction in cell viability pretreated with compound for 24 hrs followed by light irradiation at 1 J/cm2 and measured after 48 hrs by MTT assay; type: functional, cell-based; details: light or radiation study
Method in brief: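 Cells seeded at 0.01–0.05 x 10⁶ cells/ml; PS added 24 h after plating, top dose 1600 nM with 2-fold serial dilutions. Plates given 0 or 1 J/cm² light. MTT added 48 h later, formazan dissolved in DMSO, absorbance at 570 nm; IC50 from curve fitting.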

[12] = Drug uptake in liver of SCID mouse xenografted with FaDu cells at 0.47 micromol/kg, iv pretreated with compound followed by light irradiation at a dose of 135 J/cm2 and 75 mW/cm2 and measured at 24 hrs by IVIS analysis; type: ADME, organism-based; details: in vivo, dose 0.47 µmol/kg; method in brief: as §2
[13] = Drug uptake in tumor of SCID mouse xenografted with human UMUC3 cells at 0.47 micromol/kg, iv pretreated with compound followed by light irradiation at a dose of 135 J/cm2 and 75 mW/cm2 measured after 24 hrs by IVIS analysis; type: ADME, organism-based, Neoplasm; details: in vivo, dose 0.47 µmol/kg; method in brief: as §1
UMUC3 [14] = test: Photodynamic antitumor activity against human UMUC3 cells xenografted in SCID mouse assessed as tumor retention at 0.47 micromol/kg, iv pretreated with compound followed by light irradiation at a dose of 135 J/cm2 and 75 mW/cm2 measured at day 30 post dose relative to control; type: functional; details: dose 0.47 µmol/kg; time 30 day
Method in brief: (§4)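 UMUC3-bearing female SCID mice given iv PS in 1% Tween80/5% dextrose. Mice restrained and tumors irradiated at 665 nm, 135 J/cm² over 30 min at 75 mW/cm², at the time of maximal tumor uptake. Tumor regrowth measured daily for 60 days; mice euthanized above 400 mm³. Cure plotted as survival curves and compared by log-rank (Mantel-Cox) test.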

[15] = Drug uptake in human HNT1 cells at 3.2 uM incubated for 30 mins in DMEM media with 10% FBS followed by […] in compound-free medium by inverted fluorescence microscopic analysis; type: ADME, cell-based; details: hnt1, 0.5 h, in the assay text read “in serum-free medium” for “in DMEM media with 10% FBS”
Method in brief: (§5)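 Confluent HNT1 cultures (passage 116) given 3.2 μM PS for 30 min in serum-free medium, then 5 h in serum-containing medium with PS, then 15 h chase in serum medium without PS. Fluorescence recorded at 100X with varied camera exposures and quantified digitally; pixel signal normalized to time and cell number.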

[16] = Drug uptake in human HNT1 cells at 3.2 uM incubated for 30 mins in serum free medium followed by […] in compound-free medium by inverted fluorescence microscopic analysis; type: ADME, cell-based; details: hnt1, 0.5 h; method in brief: as §5
[17] = Drug uptake in tumor of SCID mouse xenografted with FaDu cells assessed as drug accumulation by measuring fold increase to that of liver at 0.47 micromol/kg, iv pretreated with compound followed by light irradiation at a dose of 135 J/cm2 and 75 mW/cm2 and measured after 24 hrs by IVIS analysis; type: ADME, organism-based, Neoplasm; details: in vivo, dose 0.47 µmol/kg; method in brief: as §2
[18] = Drug uptake in human HN-143 cells assessed as increase in drug retention retention at 3 uM in medium with 10% FBS incubated for 5 hrs followed by 40 hrs chase period by inverted fluorescence microscopic analysis; type: ADME, cell-based; details: hn-143, 5 h
Method in brief: (§6)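 Five-day co-cultures of HN-143 tumor epithelial cells and HN-166 tumor fibroblasts, both primary head & neck tumor cultures grown on collagen-1 under selective media. PS in 10% FBS medium for 5 h, then 40 h chase without PS. Phase-contrast and fluorescence images taken at 100X with 500 ms exposure; signal normalized to recording time and cell number.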

[19] = Drug uptake in tumor of SCID mouse xenografted with FaDu cells at 0.47 micromol/kg, iv pretreated with compound followed by light irradiation at a dose of 135 J/cm2 and 75 mW/cm2 and measured at 6 hrs by IVIS analysis; type: ADME, organism-based, Neoplasm; details: in vivo, dose 0.47 µmol/kg; method in brief: as §2
[20] = Drug uptake in tumor of SCID mouse xenografted with human UMUC3 cells assessed as drug accumulation by measuring fold decrease to that of liver at 0.47 micromol/kg, iv followed by light irradiation at 665 nm at a dose of 135 J/cm2 and 75 mW/cm2 and measured after 24 hrs by IVIS analysis; type: ADME, organism-based, Neoplasm; details: in vivo; method in brief: as §1
[21] = Drug uptake in human HN-166 cells assessed as increase in drug retention retention at 3 uM in medium with 10% FBS incubated for 5 hrs followed by 40 hrs chase period by inverted fluorescence microscopic analysis; type: ADME, cell-based; details: hn-166, 5 h; method in brief: as §6
UMUC3 [22] = test: Photodynamic antitumor activity against human UMUC3 cels xenografted in SCID mouse assessed as cure rate at 0.47 micromol/kg, iv pretreated with compound followed by light irradiation at a dose of 135 J/cm2 and 75 mW/cm2 and measured after 60 days post dose relative to control; type: functional; details: dose 0.47 µmol/kg; time 60 day; method in brief: as §4
FaDu [23] = test: Photodynamic antitumor activity against human FaDu cels xenografted in SCID mouse assessed as cure rate at 0.47 micromol/kg, iv pretreated with compound followed by light irradiation at a dose of 135 J/cm2 and 75 mW/cm2 and measured after 60 days post dose relative to control; type: functional; details: dose 0.47 µmol/kg; time 60 day; method in brief: as §3
[24] = Drug uptake in liver of SCID mouse xenografted with human UMUC3 cells at 0.47 micromol/kg, iv pretreated with compound followed by light irradiation at a dose of 135 J/cm2 and 75 mW/cm2 measured after 2 to 24 hrs by IVIS analysis; type: ADME, organism-based; details: in vivo, time 2-24 hrs, dose 0.47 µmol/kg; method in brief: as §1
[25] = Drug uptake in skin of SCID mouse xenografted with human UMUC3 cells at 0.47 micromol/kg, iv pretreated with compound followed by light irradiation at a dose of 135 J/cm2 and 75 mW/cm2 measured after 2 to 24 hrs by IVIS analysis; type: ADME, organism-based, Skin of body; details: in vivo, time 2-24 hrs, dose 0.47 µmol/kg; method in brief: as §1
[26] = Drug uptake in tumor of SCID mouse xenografted with human UMUC3 cells at 0.47 micromol/kg, iv pretreated with compound followed by light irradiation at a dose of 135 J/cm2 and 75 mW/cm2 measured after 2 to 24 hrs by IVIS analysis; type: ADME, organism-based, Neoplasm; details: in vivo, time 2-24 hrs, dose 0.47 µmol/kg; method in brief: as §1

CCC1=C(C)c2cc3[nH]c(cc4nc(c5c6[nH]c(cc1n2)c(C)c6C(=O)C5)[C@@H](CCC(=O)OC)[C@@H]4C)c(C)c3C(C)OCc1ccc(C#Cc2cccc(Nc3ncnc4cc(OCCOC)c(OCCOC)cc34)c2)cc1 (some centres not stated)
Drug uptake [1]: Active | fold change (FC) [2]: 2 | Activity (FaDu [3]): 66% | IC50 (UMUC3 [4]): 20.9 nM | Drug uptake [5]: Active | Drug uptake [6]: Active | Drug uptake [7]: Active | Activity (FaDu [8]): 66% | Drug uptake [9]: Active | Drug uptake [10]: Active | IC50 (FaDu [11]): 59.6 nM | Drug uptake [12]: Active | Drug uptake [13]: Active

CCCCCCOC(C)c1c(C)c2cc3nc(c4c5[nH]c(cc6nc(cc1[nH]2)C(C)=C6CC)c(C)c5C(=O)C4)[C@@H](CCC(=O)O)[C@@H]3C (some centres not stated) [HPPH]
Activity (UMUC3 [14]): 30% | Activity (FaDu [3]): 30% | IC50 (UMUC3 [4]): 68.4 nM | Drug uptake [5]: Active | Drug uptake [10]: Active | IC50 (FaDu [11]): 43.8 nM | Drug uptake [12]: Active | Drug uptake [15]: Active | Drug uptake [16]: Active | Drug uptake [13]: Active

CCCCCCOC(C)c1c(C)c2cc3nc(c4c5[nH]c(cc6nc(cc1[nH]2)C(C)=C6CC)c(C)c5C(=O)C4)[C@@H](CCC(=O)NCCCCn1cc(-c2cccc(Nc4ncnc5cc(OCCOC)c(OCCOC)cc45)c2)nn1)[C@@H]3C (some centres not stated)
fold change (FC) [17]: 2 | Drug uptake [18]: Active | Drug uptake [19]: Active | fold change (FC) [20]: 2 | IC50 (UMUC3 [4]): 20.2 nM | Drug uptake [21]: Active | Activity (UMUC3 [22]): 20% | Drug uptake [7]: Active | Drug uptake [9]: Active | IC50 (FaDu [11]): 17.6 nM | Activity (FaDu [23]): 40% | Drug uptake [13]: Active

CCC1=C(C)c2cc3[nH]c(cc4nc(c5c6[nH]c(cc1n2)c(C)c6C(=O)C5)[C@@H](CCC(=O)OC)[C@@H]4C)c(C)c3COCc1cccc(C#Cc2cccc(Nc3ncnc4cc(OCCOC)c(OCCOC)cc34)c2)c1
Drug uptake [24]: Active | IC50 (UMUC3 [4]): 76.3 nM | Drug uptake [25]: Active | Drug uptake [7]: Not Active | Drug uptake [26]: Not Active | Drug uptake [9]: Not Active | IC50 (FaDu [11]): 23.3 nM
